Results reported in ChEMBL document CHEMBL2046332, “Substrate analog studies of the ω-regiospecificity of Mycobacterium tuberculosis cholesterol metabolizing cytochrome P450 enzymes CYP124A1, CYP125A1 and CYP142A1” (Bioorg Med Chem, 2012).
The source made the active and inactive calls. No cut-off for these calls is given here.

Key:
[1] = test system: Mycobacterium tuberculosis; assay: Activity of Mycobacterium tuberculosis CYP124A1 assessed as relative apparent turnover number at 50 uM incubated for 1 hr at 25 degC by GC-MS method relative to cholesterol
[2] = Binding affinity to Mycobacterium tuberculosis CYP142A1 by UV-visible spectrophotometry; conditions: read-out: Kd(app)
Procedure, shortened: (§1)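 Spectral titration of each P450 with steroid solubilised in methyl β-cyclodextrin. Ligand-induced low-spin/high-spin shifts were followed in the Soret region and at ~650 nm to assign binding type. Absolute spectra of the P450–steroid complexes were also examined.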

[3] = molecular target: T1, Steroid C26-monooxygenase (Mycobacterium tuberculosis, UniProt P9WPP1); assay: Activity of Mycobacterium tuberculosis CYP125A1 assessed as relative apparent turnover number at 50 uM incubated for 1 hr at 25 degC by GC-MS method relative to cholesterol
T1 sequence (P9WPP1 whole entry): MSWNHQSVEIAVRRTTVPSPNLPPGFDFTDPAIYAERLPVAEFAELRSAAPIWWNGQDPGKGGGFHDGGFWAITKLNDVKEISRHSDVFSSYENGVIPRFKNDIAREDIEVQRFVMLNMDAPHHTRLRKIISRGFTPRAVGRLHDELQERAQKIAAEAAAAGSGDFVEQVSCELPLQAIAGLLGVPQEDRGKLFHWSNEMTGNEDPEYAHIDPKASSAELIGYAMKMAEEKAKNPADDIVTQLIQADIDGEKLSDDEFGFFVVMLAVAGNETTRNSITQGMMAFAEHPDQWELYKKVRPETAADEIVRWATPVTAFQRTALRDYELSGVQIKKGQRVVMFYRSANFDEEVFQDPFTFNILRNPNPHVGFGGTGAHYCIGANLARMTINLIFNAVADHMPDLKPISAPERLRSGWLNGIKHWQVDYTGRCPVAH

[4] = test system: Mycobacterium tuberculosis; assay: Activity of Mycobacterium tuberculosis CYP124A1 assessed as apparent turnover number at 50 uM incubated for 1 hr at 25 degC by GC-MS method
Procedure, shortened: (§2)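 Each P450 (250 nM) was incubated with 50 μM substrate, 5 μg catalase, 50 μg/mL ferredoxin, 0.16 U/mL ferredoxin-NADP+ reductase, and an NADPH-regenerating system (1 mM glucose-6-phosphate, 2.4 U/mL G6P dehydrogenase, 5 mM MgCl2, 800 μM NADP+). Buffer was 50 mM potassium phosphate pH 7.5, 25 °C, 1 h. Quenched with HCl, extracted into hexanes, TMS-derivatised, GC-MS. Controls lacked P450 or NADPH.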

[5] = molecular target: T1, Steroid C26-monooxygenase; assay: Binding affinity to Mycobacterium tuberculosis CYP125A1 assessed as type 1 binding mode at 0.05 to 0.2 uM by UV-visible spectrophotometry; procedure, shortened: as §1
[6] = test system: Mycobacterium tuberculosis; assay: Binding affinity to Mycobacterium tuberculosis CYP124A1 assessed as type 1a binding mode at > 0.05 to 0.2 uM by UV-visible spectrophotometry; procedure, shortened: as §1
[7] = test system: Mycobacterium tuberculosis; assay: Binding affinity to Mycobacterium tuberculosis CYP124A1 assessed as type 1 binding mode at 0.05 to 0.2 uM by UV-visible spectrophotometry; procedure, shortened: as §1
[8] = molecular target: T1, Steroid C26-monooxygenase; assay: Binding affinity to Mycobacterium tuberculosis CYP125A1 by UV-visible spectrophotometry; conditions: read-out: Kd(app); procedure, shortened: as §1
[9] = test system: Mycobacterium tuberculosis; assay: Binding affinity to Mycobacterium tuberculosis CYP142A1 assessed as type 1 binding mode at 0.05 to 0.2 uM by UV-visible spectrophotometry; procedure, shortened: as §1
[10] = molecular target: T1, Steroid C26-monooxygenase; assay: Activity of Mycobacterium tuberculosis CYP125A1 assessed as apparent turnover number at 50 uM incubated for 1 hr at 25 degC by GC-MS method; procedure, shortened: as §2

Work on `CC=C(C)CCC[C@@H](C)[C@H]1CC[C@H]2[C@@H]3CC=C4C[C@@H](O)CC[C@]4(C)[C@H]3CC[C@]12C` (mixture of isomers) yielded an Activity [1] of 22.4%, a Kd [2] of 160 nM and an Activity [3] of 29.9%. For the same molecule, the Kcat(app) [4] was 0.005 s⁻¹, the Activity [5] was “Active” and the Activity [6] was “Active”. The Activity [7] was “Active”, the Kd [8] was 450 nM and the Activity [9] was “Active”. For the same molecule, the “Kcat(app)” value [10] was 0.135 s⁻¹.
